Measurements from ChEMBL document CHEMBL1156767, “Indol-3-ylcycloalkyl ketones: effects of N1 substituted indole side chain variations on CB(2) cannabinoid receptor activity” (J Med Chem, 2010).

These molecules were tested against T1, Cannabinoid receptor 2 (Homo sapiens, UniProt P34972) (assay: Displacement of [3H]CP-55940 from human recombinant CB2 receptor expressed in HEK293 cells). Settings: hek293.
Type: cell-based

T1 sequence (P34972 whole entry): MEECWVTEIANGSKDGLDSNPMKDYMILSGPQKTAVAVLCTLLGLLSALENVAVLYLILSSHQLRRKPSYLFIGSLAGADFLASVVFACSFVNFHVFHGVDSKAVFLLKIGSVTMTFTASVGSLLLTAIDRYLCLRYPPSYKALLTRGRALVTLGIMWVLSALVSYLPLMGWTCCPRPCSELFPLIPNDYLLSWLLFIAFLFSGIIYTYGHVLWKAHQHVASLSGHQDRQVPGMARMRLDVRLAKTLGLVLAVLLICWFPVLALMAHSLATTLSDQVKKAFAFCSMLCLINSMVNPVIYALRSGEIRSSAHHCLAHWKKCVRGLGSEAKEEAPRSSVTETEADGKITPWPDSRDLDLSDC

Q: For CC1(C)C(C(=O)c2cn(CCC3CCNCC3)c3ccccc23)C1(C)C, which pKi is on record?
A: Its pKi is < 6.

Q: With CN1CCN(CCn2cc(C(=O)C3C(C)(C)C3(C)C)c3ccccc32)CC1 as the molecule, how does the pKi read?
A: Its pKi is < 6.

Q: For CN1CCC(CCn2cc(C(=O)C3C(C)(C)C3(C)C)c3ccccc32)CC1, which pKi is on record?
A: The pKi was < 6.

Q: Which pKi does the source give for CC1(C)C(C(=O)c2cn(CCN3CCNCC3)c3ccccc23)C1(C)C here?
A: Its pKi is < 6.

Q: For CC1(C)C(C(=O)c2cn(CCCN3CCOCC3)c3ccccc23)C1(C)C, which pKi is on record?
A: Its pKi is < 6.

Q: How did the pKi turn out when CC1(C)C(C(=O)c2cn(C(=O)CC3CCOCC3)c3ccccc23)C1(C)C was run?
A: The pKi was < 6.

Q: How did the pKi turn out when CN1CCCCC1Cn1cc(C(=O)c2cc([N+](=O)[O-])ccc2I)c2ccccc21 (stereo not drawn) was run?
A: Its pKi is 7.94.

Q: For CC1(C)C(C(=O)c2cn(CCC(=O)O)c3ccccc23)C1(C)C, which pKi is on record?
A: Its pKi is < 6.

Q: Which pKi does the source give for CN1CCCC1CCn1cc(C(=O)C2C(C)(C)C2(C)C)c2ccccc21 (stereo not drawn) here?
A: Its pKi is < 6.

Q: CC1(C(=O)c2cn(CCN3CCOCC3)c3ccccc23)CC1(Cl)Cl (stereo not drawn) was tested. Which pKi did it give?
A: The pKi was < 6.

Q: How did the pKi turn out when CC1(C)C(C(=O)c2cn(CCN)c3ccccc23)C1(C)C was run?
A: Its pKi is < 6.

Same assay, conditions: hek293; read-out: Ki

Q: For O=C(c1cn(CCN2CCOCC2)c2ccccc12)C1CCC1, which Ki is on record?
A: Its Ki is > 1000 nM.

Same assay, conditions: read-out: Ki

Q: For CC1(C)C(C(=O)c2cn(CCC3CCNCC3)c3ccccc23)C1(C)C, which Ki is on record?
A: The Ki was > 1000 nM.

Q: CN1CCN(CCn2cc(C(=O)C3C(C)(C)C3(C)C)c3ccccc32)CC1 was tested. Which Ki did it give?
A: The Ki was > 1000 nM.

Q: CN1CCC(CCn2cc(C(=O)C3C(C)(C)C3(C)C)c3ccccc32)CC1 was tested. Which Ki did it give?
A: Its Ki is > 1000 nM.

Q: How did the Ki turn out when CC1(C)C(C(=O)c2cn(CCN3CCNCC3)c3ccccc23)C1(C)C was run?
A: The Ki was > 1000 nM.

Q: For CC1(C)C(C(=O)c2cn(CCCN3CCOCC3)c3ccccc23)C1(C)C, which Ki is on record?
A: The Ki was > 1000 nM.

Q: For CC1(C)C(C(=O)c2cn(C(=O)CC3CCOCC3)c3ccccc23)C1(C)C, which Ki is on record?
A: Its Ki is > 1000 nM.

Q: With CC1(C)C(C(=O)c2cn(CCC(=O)O)c3ccccc23)C1(C)C as the molecule, how does the Ki read?
A: The Ki was > 1000 nM.

Q: Which Ki does the source give for CN1CCCC1CCn1cc(C(=O)C2C(C)(C)C2(C)C)c2ccccc21 (stereo not drawn) here?
A: The Ki was > 1000 nM.

Q: CC1(C(=O)c2cn(CCN3CCOCC3)c3ccccc23)CC1(Cl)Cl (stereo not drawn) was tested. Which Ki did it give?
A: Its Ki is > 1000 nM.

Q: For CC1(C)C(C(=O)c2cn(CCN)c3ccccc23)C1(C)C, which Ki is on record?
A: Its Ki is > 1000 nM.

Same assay, conditions: read-out: pKi (converted)

Q: Which Ki does the source give for O=C(c1cn(CCN2CCOCC2)c2ccccc12)C1CCC1 here?
A: Its Ki is > 1000 nM.

What follows are molecules tested against Cannabinoid receptor 1 (Homo sapiens, UniProt P21554) (assay: Displacement of [3H]CP-55940 from human recombinant CB1 receptor expressed in CHO cells). Settings: read-out: Ki.
Chain of Cannabinoid receptor 1 (P21554 whole entry): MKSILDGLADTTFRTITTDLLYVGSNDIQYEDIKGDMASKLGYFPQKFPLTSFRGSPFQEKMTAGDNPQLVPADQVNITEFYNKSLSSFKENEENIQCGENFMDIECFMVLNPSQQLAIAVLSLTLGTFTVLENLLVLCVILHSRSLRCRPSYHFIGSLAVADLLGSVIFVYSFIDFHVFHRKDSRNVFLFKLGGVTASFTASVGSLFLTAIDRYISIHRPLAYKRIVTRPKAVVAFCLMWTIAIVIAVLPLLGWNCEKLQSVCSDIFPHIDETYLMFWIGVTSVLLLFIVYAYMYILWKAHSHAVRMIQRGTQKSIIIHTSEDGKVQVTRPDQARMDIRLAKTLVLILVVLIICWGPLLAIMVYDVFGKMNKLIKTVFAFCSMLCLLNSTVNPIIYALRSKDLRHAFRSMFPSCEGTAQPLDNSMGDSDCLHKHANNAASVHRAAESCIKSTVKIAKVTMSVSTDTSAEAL
Type: cell-based

Q: For CC1(C)C(C(=O)c2cn(CCC3CCNCC3)c3ccccc23)C1(C)C, which Ki is on record?
A: The Ki was > 10000 nM.

Q: For CN1CCN(CCn2cc(C(=O)C3C(C)(C)C3(C)C)c3ccccc32)CC1, which Ki is on record?
A: The Ki was 2150 nM.

Q: With CN1CCC(CCn2cc(C(=O)C3C(C)(C)C3(C)C)c3ccccc32)CC1 as the molecule, how does the Ki read?
A: The Ki was > 10000 nM.

Q: With CC1(C)C(C(=O)c2cn(CCN3CCNCC3)c3ccccc23)C1(C)C as the molecule, how does the Ki read?
A: The Ki was > 10000 nM.

Q: How did the Ki turn out when CC1(C)C(C(=O)c2cn(CCCN3CCOCC3)c3ccccc23)C1(C)C was run?
A: Its Ki is > 10000 nM.

Q: CC1(C)C(C(=O)c2cn(C(=O)CC3CCOCC3)c3ccccc23)C1(C)C was tested. Which Ki did it give?
A: The Ki was > 10000 nM.

Q: For CC1(C)C(C(=O)c2cn(CCC(=O)O)c3ccccc23)C1(C)C, which Ki is on record?
A: The Ki was > 10000 nM.

Q: Which Ki does the source give for O=C(c1cn(CCN2CCOCC2)c2ccccc12)C1CCC1 here?
A: Its Ki is > 10000 nM.

Q: For CN1CCCC1CCn1cc(C(=O)C2C(C)(C)C2(C)C)c2ccccc21 (stereo not drawn), which Ki is on record?
A: Its Ki is > 10000 nM.

Q: For CC1(C(=O)c2cn(CCN3CCOCC3)c3ccccc23)CC1(Cl)Cl (stereo not drawn), which Ki is on record?
A: The Ki was > 10000 nM.

Q: How did the Ki turn out when CC1(C)C(C(=O)c2cn(CCN)c3ccccc23)C1(C)C was run?
A: The Ki was > 10000 nM.

Organism: Homo sapiens
Assay: Selectivity ratio of Ki for human recombinant CB1 receptor to Ki for human recombinant CB2 receptor
Settings: not given
Outline: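 Membranes were from HEK cells stably expressing human CB2 and CHO cells stably expressing human CB1. Competition was run against 0.5 nM [3H]CP-55,940 in 50 mM Tris-HCl pH 7.4, 2.5 mM EDTA, 5 mM MgCl2, 0.05% fatty-acid-free BSA, for 90 min at 30 °C, then filtered. Nonspecific binding was set with 10 μM unlabeled CP-55,940. Ki came from one-site fits. Mean ± SEM, ≥3 experiments in duplicate.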

Q: With CN1CCCCC1Cn1cc(C(=O)c2cc([N+](=O)[O-])ccc2I)c2ccccc21 (stereo not drawn) as the molecule, how does the Ratio Ki read?
A: The Ratio Ki was 110.

Each molecule was assayed against T1, Cannabinoid receptor 2 (assay: Agonist activity at human recombinant CB2 receptor expressed in HEK293 cells coexpressing Galphaq/o5 assessed as calcium mobilization by FLIPR assay). Settings: not given.
Type: functional, cell-based
Outline: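 HEK cells stably coexpressing human CB2 and chimeric Gαq/o5 were seeded at 75 000 cells/well the day before and loaded with no-wash calcium dye. Mean ± SEM, ≥3 experiments in duplicate.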

Q: CC1(C)C(C(=O)c2cn(CCN3CCNCC3)c3ccccc23)C1(C)C was tested. Which EC50 did it give?
A: Its EC50 is 2200 nM.

Q: For CC1(C)C(C(=O)c2cn(CCCN3CCOCC3)c3ccccc23)C1(C)C, which EC50 is on record?
A: Its EC50 is 1520 nM.

Q: Which EC50 does the source give for O=C(c1cn(CCN2CCOCC2)c2ccccc12)C1CCC1 here?
A: Its EC50 is > 10000 nM.

Q: CC1(C(=O)c2cn(CCN3CCOCC3)c3ccccc23)CC1(Cl)Cl (stereo not drawn) was tested. Which EC50 did it give?
A: The EC50 was 716 nM.

Q: How did the EC50 turn out when CC1(C)C(C(=O)c2cn(CCN)c3ccccc23)C1(C)C was run?
A: The EC50 was > 10000 nM.

What follows are molecules tested against T1, Cannabinoid receptor 2 (assay: Agonist activity at human recombinant CB2 receptor expressed in HEK293 cells coexpressing Galphaq/o5 assessed as calcium mobilization by FLIPR assay relative to CP-55940). Settings: not given.
Type: functional, cell-based
Outline: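 HEK cells stably coexpressing human CB2 and chimeric Gαq/o5 were seeded at 75 000 cells/well the day before and loaded with no-wash calcium dye. […] Mean ± SEM, ≥3 experiments in duplicate.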

Q: Which Activity does the source give for CC1(C)C(C(=O)c2cn(CCN3CCNCC3)c3ccccc23)C1(C)C here?
A: Its Activity is 30%.

Q: With CC1(C)C(C(=O)c2cn(CCCN3CCOCC3)c3ccccc23)C1(C)C as the molecule, how does the Activity read?
A: The Activity was 56%.

Q: How did the Activity turn out when CC1(C(=O)c2cn(CCN3CCOCC3)c3ccccc23)CC1(Cl)Cl (stereo not drawn) was run?
A: The Activity was 33%.
